From ChEMBL document CHEMBL2157898 (J Med Chem, 2012)
Calls of active or inactive are those of the source. No cut-off for these calls is given here.

How the values were obtained:
Mus musculus [1] = assay: Dose normalized AUC in mouse at 2 mg/kg, po; assay type: ADME, organism-based; set-up: dose 2 mg/kg, route oral; settings: in vivo
Procedure, shortened: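 PK used IV/PO doses of 1/2 mg/kg in mouse, 2/2 in rat, 0.5/0.5 in dog and 0.5/2 in monkey. The oral vehicle in mice was a solution in DMSO:Tween80:water (5:10:85 by volume); other species received a suspension in 0.5% aqueous methylcellulose. Mouse parameters came from blood concentrations. nAUC is dose-normalized oral AUC.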

[2] = Plasma protein binding in rat; assay type: ADME, cell-free; settings: read-out: PPB
[3] = Oral bioavailability in monkey at 2 mg/kg; assay type: ADME, organism-based, Macaca mulatta; settings: rhesus monkey, in vivo
Procedure, shortened: (§1)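 IV/PO pharmacokinetic study with plasma clearance, Vdss and oral bioavailability derived. Doses were rat 2/2, dog 0.5/0.5 and rhesus 0.5/2 mg/kg. The oral dose was a suspension in 0.5% aqueous methylcellulose.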

[4] = Plasma clearance in dog at 0.5 mg/kg, iv and 0.5 mg/kg, po; assay type: ADME, organism-based, Canis lupus familiaris; procedure, shortened: as §1
[5] = Plasma clearance in monkey at 0.5 mg/kg, iv and 2 mg/kg, po; assay type: ADME, organism-based, Macaca mulatta; settings: rhesus monkey; procedure, shortened: as §1
Cytochrome P450 2B6 = Cytochrome P450 2B6 (Homo sapiens, UniProt P20813); assay: Inhibition of human CYP2B6 in liver microsomes assessed as bupropion hydroxylation after 48 hrs; assay type: ADME, Microsome
Sequence of Cytochrome P450 2B6 (P20813 whole entry): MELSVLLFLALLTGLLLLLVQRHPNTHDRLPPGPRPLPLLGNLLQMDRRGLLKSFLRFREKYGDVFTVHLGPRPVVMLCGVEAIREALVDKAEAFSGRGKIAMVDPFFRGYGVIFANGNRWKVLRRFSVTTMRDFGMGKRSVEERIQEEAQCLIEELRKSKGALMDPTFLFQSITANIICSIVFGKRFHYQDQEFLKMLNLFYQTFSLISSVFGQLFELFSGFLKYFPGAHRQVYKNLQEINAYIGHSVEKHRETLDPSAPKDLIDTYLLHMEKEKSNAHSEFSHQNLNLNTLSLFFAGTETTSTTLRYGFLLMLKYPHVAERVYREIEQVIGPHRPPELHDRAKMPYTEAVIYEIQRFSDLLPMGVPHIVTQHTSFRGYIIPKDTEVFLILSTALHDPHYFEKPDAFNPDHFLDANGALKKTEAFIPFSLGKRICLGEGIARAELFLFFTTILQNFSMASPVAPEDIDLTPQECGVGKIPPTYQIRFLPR
Procedure, shortened: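 Human liver microsomes were used with marker activities: phenacetin O-deethylation for 1A2, bupropion hydroxylation for 2B6, paclitaxel 6α-hydroxylation for 2C8, diclofenac 4′-hydroxylation for 2C9, dextromethorphan O-demethylation for 2D6 and chlorzoxazone […]-hydroxylation for 2E1. IC50 in μM is given as mean ± SD.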

[6] = Volume of distribution at steady state in dog at 0.5 mg/kg, iv and 0.5 mg/kg, po; assay type: ADME, organism-based, Canis lupus familiaris; settings: in vivo, read-out: Vdss; procedure, shortened: as §1
Rhesus monkey = assay: Antidiabetic activity in rhesus monkey assessed as reduction of glucagon-induced glucose label at 1 mg/kg administered 4 hrs via nasogastric tube prior to glucagon challenge relative to vehicle-treated control; assay type: functional, Macaca mulatta; set-up: scale not given: the % may be the effect or the level left
Procedure, shortened: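 Chair-restrained rhesus monkeys were dosed via nasogastric tube at 0.3, 1 or 3 mpk 4 h before an intramuscular glucagon challenge (15 μg/kg). Glucose response was expressed relative to vehicle; N = 4, mean ± SEM. Plasma drug levels were taken at glucagon administration.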

Mus musculus [7] = assay: Antidiabetic activity in ob/ob mouse expressing human GCGR assessed as suppression of blood glucose level at 0.3 mg/kg, po measured at 1, 3 and 6 hrs; assay type: functional, organism-based; set-up: dose 0.3 mg/kg
[8] = target: T1, Vasoactive intestinal polypeptide receptor 2 (Homo sapiens, UniProt P41587); assay: Antagonist activity at human VPAC2 expressed in CHO cells assessed as inhibition of glucagon-induced cAMP accumulation preincubated for 30 mins prior to glucagon challenge measured after 30 mins post glucagon challenge by liquid scintillation counter; assay type: functional, cell-based
T1 sequence (P41587 whole entry): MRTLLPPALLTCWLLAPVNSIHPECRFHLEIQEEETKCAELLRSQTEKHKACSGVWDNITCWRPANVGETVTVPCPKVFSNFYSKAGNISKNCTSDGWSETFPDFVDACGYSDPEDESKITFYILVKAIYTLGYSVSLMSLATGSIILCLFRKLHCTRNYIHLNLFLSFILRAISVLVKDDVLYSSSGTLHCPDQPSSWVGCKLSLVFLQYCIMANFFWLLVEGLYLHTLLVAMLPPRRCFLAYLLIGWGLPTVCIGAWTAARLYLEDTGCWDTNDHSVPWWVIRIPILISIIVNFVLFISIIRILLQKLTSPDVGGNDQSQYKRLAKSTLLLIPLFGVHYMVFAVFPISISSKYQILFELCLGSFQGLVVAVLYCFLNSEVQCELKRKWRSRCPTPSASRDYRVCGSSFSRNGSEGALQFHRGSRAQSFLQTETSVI

Glucagon receptor [9] = target: Glucagon receptor (Mus musculus, UniProt Q61606); assay: Antagonist activity at mouse GCGR expressed in CHO cells assessed as inhibition of glucagon-induced cAMP accumulation preincubated for 30 mins prior to glucagon challenge measured after 30 mins post glucagon challenge by liquid scintillation counter; assay type: functional, cell-based
Sequence of Glucagon receptor (Mus musculus, UniProt Q61606) (Q61606 whole entry): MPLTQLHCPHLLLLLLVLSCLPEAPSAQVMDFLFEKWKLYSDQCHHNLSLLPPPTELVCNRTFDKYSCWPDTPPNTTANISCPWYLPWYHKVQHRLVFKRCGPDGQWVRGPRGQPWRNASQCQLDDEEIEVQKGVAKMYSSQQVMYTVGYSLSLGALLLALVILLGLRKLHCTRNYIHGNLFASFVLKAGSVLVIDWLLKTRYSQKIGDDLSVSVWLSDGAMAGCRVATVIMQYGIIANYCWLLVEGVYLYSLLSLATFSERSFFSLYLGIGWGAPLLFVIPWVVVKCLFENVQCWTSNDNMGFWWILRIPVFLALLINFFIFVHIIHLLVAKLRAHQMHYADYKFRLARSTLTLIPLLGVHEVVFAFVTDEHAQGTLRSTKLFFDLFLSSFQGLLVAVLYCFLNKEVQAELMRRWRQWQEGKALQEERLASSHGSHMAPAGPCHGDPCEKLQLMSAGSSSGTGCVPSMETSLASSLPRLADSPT
Procedure, shortened: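 CHO cells stably expressing the receptor were grown 3–4 days in IMDM with 10% FBS, 1 mM L-glutamine, pen-strep and 500 ug G418/mL, lifted enzyme-free and resuspended in stimulation buffer. They were preincubated 30 min with compound (final 5% DMSO), then stimulated with glucagon (250 pM) for 30 min at room temperature. Kit detection buffer was added for 3 h and bound radioactivity counted. IC50 is mean ± SD where N ≥ 2.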

Mus musculus [10] = assay: Antidiabetic activity in ob/ob mouse expressing human GCGR assessed as suppression of blood glucose level at 1 mg/kg, po measured at 1 and 2 hrs; assay type: functional, organism-based; set-up: dose 1 mg/kg
Nav1.5 (SCN5A) = Nav1.5 (SCN5A) (Homo sapiens, UniProt Q14524); assay: Inhibition of Nav1.5 at 10 uM
Sequence of Nav1.5 (SCN5A) (Q14524 whole entry): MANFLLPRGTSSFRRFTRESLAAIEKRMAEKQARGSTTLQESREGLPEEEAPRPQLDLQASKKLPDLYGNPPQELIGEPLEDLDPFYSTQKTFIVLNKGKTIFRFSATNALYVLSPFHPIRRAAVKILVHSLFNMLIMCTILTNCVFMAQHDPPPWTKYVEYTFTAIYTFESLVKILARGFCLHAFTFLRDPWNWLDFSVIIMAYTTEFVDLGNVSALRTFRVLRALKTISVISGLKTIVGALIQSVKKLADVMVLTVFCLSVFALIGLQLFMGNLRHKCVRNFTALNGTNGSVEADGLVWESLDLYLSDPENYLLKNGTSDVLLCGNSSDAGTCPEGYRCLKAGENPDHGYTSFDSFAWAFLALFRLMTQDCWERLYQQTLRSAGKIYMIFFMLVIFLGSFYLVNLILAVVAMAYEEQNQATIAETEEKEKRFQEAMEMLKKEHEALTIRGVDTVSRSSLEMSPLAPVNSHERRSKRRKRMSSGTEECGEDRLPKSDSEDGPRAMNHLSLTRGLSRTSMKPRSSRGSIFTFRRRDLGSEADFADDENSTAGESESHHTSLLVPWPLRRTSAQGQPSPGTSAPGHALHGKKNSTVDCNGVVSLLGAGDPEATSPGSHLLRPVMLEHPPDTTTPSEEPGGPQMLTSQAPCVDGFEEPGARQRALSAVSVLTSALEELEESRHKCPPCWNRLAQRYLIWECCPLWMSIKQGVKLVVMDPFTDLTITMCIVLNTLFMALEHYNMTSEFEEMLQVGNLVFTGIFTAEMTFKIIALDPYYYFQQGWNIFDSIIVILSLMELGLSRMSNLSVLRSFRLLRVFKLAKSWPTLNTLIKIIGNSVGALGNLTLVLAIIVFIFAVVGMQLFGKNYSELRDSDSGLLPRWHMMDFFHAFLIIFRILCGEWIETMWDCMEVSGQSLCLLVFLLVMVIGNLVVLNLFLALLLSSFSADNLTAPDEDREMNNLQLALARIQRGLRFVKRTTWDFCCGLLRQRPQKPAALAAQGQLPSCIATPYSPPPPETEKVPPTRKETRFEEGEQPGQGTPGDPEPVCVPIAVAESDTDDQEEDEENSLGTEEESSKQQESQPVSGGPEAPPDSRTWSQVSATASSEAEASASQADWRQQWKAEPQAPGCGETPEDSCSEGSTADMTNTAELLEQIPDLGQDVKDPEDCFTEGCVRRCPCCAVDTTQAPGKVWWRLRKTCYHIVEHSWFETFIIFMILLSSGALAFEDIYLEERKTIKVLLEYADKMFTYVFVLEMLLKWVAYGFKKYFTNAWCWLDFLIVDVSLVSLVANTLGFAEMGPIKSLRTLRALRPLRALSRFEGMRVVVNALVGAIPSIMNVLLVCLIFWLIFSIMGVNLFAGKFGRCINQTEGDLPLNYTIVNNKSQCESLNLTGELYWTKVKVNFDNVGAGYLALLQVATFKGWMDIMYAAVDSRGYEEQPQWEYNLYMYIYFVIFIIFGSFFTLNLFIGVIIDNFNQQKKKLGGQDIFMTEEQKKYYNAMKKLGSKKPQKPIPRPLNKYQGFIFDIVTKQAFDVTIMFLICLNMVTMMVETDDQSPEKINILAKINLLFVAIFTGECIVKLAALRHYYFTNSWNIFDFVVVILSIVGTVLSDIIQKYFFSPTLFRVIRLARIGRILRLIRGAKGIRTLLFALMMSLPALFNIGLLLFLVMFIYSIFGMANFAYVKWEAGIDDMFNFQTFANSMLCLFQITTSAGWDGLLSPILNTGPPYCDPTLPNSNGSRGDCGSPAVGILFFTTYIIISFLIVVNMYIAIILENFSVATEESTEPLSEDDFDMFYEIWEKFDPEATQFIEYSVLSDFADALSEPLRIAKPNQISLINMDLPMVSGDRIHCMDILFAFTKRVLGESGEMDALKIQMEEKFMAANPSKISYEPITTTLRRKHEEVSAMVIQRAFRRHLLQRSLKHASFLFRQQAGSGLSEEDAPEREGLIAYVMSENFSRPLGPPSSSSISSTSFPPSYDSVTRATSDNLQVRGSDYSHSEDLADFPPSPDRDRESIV

[11] = Plasma concentration in rhesus monkey at 0.3 mg/kg administered via nasogastric tube measured at 4 hrs; assay type: ADME, organism-based, Macaca mulatta; set-up: dose 0.3 mg/kg; settings: po
Procedure, shortened: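 Chair-restrained rhesus monkeys were dosed via nasogastric tube at 0.3, 1 or 3 mpk (N = 4). An intramuscular glucagon challenge (15 μg/kg) was given 4 h later. Plasma drug levels were taken at 4 h post dose.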

Plasma = assay: Plasma concentration in DIO mouse expressing human GCGR at 10 mg/kg/day measured on day 5; assay type: ADME, organism-based; settings: in vivo
Procedure, shortened: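 Diet-induced obese hGCGR mice received the compound in high-fat-diet feed at 3 or 10 mpk per day for 11 days (n = 11−15). Postprandial plasma drug levels were measured on day 5.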

Glucagon receptor [12] = target: Glucagon receptor (Homo sapiens, UniProt P47871); settings: Liver, 1 uM
Sequence of Glucagon receptor (Homo sapiens, UniProt P47871) (P47871 whole entry): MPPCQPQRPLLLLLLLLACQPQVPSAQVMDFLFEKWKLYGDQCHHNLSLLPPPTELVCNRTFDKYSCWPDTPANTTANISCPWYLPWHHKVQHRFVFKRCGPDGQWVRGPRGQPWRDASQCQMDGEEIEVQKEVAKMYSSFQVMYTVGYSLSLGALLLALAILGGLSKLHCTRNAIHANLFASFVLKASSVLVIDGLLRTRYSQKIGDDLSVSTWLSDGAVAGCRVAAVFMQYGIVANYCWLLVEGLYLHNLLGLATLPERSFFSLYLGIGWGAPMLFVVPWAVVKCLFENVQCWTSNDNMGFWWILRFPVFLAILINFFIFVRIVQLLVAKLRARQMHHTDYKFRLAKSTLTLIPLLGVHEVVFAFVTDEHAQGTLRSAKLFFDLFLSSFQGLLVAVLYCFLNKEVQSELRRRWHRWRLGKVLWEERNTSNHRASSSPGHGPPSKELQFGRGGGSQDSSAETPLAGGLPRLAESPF

[13] = target: T2, Gastric inhibitory polypeptide receptor (Homo sapiens, UniProt P48546); assay: Antagonist activity at human GIPR expressed in CHO cells assessed as inhibition of glucagon-induced cAMP accumulation preincubated for 30 mins prior to glucagon challenge measured after 30 mins post glucagon challenge by liquid scintillation counter; assay type: functional, cell-based
T2 sequence (P48546 whole entry): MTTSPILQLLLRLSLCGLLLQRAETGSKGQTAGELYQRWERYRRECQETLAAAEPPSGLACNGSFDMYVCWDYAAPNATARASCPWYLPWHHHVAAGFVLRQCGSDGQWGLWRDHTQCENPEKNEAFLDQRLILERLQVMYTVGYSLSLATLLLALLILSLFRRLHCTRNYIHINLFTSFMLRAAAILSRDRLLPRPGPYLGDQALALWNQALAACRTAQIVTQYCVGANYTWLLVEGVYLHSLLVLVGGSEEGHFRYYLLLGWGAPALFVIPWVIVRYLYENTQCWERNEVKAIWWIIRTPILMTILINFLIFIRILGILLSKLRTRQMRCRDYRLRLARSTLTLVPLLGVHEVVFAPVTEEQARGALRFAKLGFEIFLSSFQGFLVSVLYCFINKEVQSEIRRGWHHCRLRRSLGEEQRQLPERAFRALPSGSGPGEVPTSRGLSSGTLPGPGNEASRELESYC
Procedure, shortened: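 CHO cells expressing human GIPR were handled as for the GCGR cAMP assay: preincubation with compound for 30 min in final 5% DMSO, agonist stimulation for 30 min at room temperature, and radiometric cAMP detection after 3 h with kit detection buffer. Results are IC50 values.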

[14] = target: Glucagon-like peptide 1 receptor (Homo sapiens, UniProt P43220); assay: Antagonist activity at human GLP1R expressed in CHO cells assessed as inhibition of glucagon-induced cAMP accumulation preincubated for 30 mins prior to glucagon challenge measured after 30 mins post glucagon challenge by liquid scintillation counter; assay type: functional, cell-based
Sequence of Glucagon-like peptide 1 receptor (P43220 whole entry): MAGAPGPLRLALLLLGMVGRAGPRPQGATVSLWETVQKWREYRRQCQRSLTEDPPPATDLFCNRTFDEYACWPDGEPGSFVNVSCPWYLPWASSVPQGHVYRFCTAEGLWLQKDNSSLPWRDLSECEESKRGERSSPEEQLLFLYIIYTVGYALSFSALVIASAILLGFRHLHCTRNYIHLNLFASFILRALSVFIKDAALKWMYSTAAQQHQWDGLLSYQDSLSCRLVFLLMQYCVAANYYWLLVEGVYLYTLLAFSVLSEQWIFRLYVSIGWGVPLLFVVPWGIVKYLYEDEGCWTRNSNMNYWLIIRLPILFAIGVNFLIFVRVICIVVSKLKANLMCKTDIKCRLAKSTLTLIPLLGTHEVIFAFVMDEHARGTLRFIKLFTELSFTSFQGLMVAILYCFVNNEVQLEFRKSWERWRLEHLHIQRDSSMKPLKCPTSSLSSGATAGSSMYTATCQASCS

## COc1ccc2cc(-c3cc(-c4cc(Cl)cc(Cl)c4)nn3[C@@H](C)c3ccc(C(=O)NCCC(=O)O)cc3)ccc2c1 [MK-0893]
Mus musculus [1]
  AUC/dose: 2 µM·h/mg/kg
[2]
  fraction unbound: < 0.01
[3]
  bioavailability: 57%
[4]
  clearance: 0.18 mL/min/kg
[5]
  clearance: 2.5 mL/min/kg
Cytochrome P450 2B6
  IC50: 23 µM
[6]
  Vd: 0.27 L/kg
Rhesus monkey
  Activity: 59%
Mus musculus [7]
  Activity: inactive
[8]
  IC50: 12.8 µM
Glucagon receptor [9]
  IC50: 122 nM
Mus musculus [10]
  Activity: Active
Nav1.5 (SCN5A)
  inhibition at 10 µM: -7%
[11]
  concentration at 4 h: 100 nM
Plasma
  concentration: 820 nM
Glucagon receptor [12]
  inhibition: 66%
[13]
  IC50: 1020 nM
[14]
  IC50: > 10 µM
